From PubChem BioAssay
Sampled rows, rich in hits. Any-hit rate of the full collection: about 2.9%.
VIM-2 inhibitor: inhibitors of Pseudomonas aeruginosa VIM-2 metallo-beta-lactamase. AID 1527. purified VIM-2, nitrocefin hydrolysis, epi-absorbance fluorescence. inhibition, % at 5.6 µM. 290,000 tested, 0.89% active;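 active = inhibition above the mean of all tested compounds plus 3 SD, cutoff set per screening run, cut at about 7.5% in these data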;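 note: red hydrolysis product quenches plate fluorescence so inhibitors raise well fluorescence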
IMP-1 inh-1: blocks Pseudomonas aeruginosa IMP-1 metallo-beta-lactamase; purified IMP-1, nitrocefin hydrolysis, epi-absorbance fluorescence; inhibition, % at 5.6 µM; 290,000 tested, 0.45% active; AID 1556;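 active = inhibition above the mean plus 3 SD of all compounds in the same screening run, cut at about 4.5% in these data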
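System: purified recombinant IMP-1 beta-lactamase. Medium: Zinc- and detergent-supplemented HEPES buffer, pH 7.1. Compound: one 5.6 µM dose […]. Schedule: 15 min preincubation plus 25 min reaction at 25 °C. Technique: Epi-absorbance fluorescence, 480 nm excitation, 530 nm emission.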
NALP1 yeast inh: blocks the NALP1 inflammasome reconstituted in yeast | AID 2071 | inhibition, % at 10 µM | S. cerevisiae NALP1/ASC/caspase-1 growth, X-gal OD620, 72 h | 280,000 tested, 0.61% active; in the data active = inhibition mostly above about 24%, no sharp cut-off; inactive = mostly below about 32%
PolyA inh: inhibitors of polyadenylation in S. cerevisiae. S. cerevisiae SKY197-pL101 polyadenylation reporter, beta-gal luminescence; efflux-impaired pdr1/pdr3 knockout yeast; score 100 = 6 SD above DMSO. 300,000 tested, 0.02% active. AID 1875. activity score, % at 12 µM;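 active = lowest replicate activity score at least 50, where 100 means six control SD above control mean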;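 note: yeast exposed to compound for 9 h at 30 °C; higher score means more reporter readthrough which indicates perturbed polyadenylation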
NALP3 yeast inh: NALP3 inhibition in yeast; Yeast reconstituted NLRP3/ASC/caspase-1, beta-gal luminescence, 24 h; inhibition, % at 10 µM; 330,000 tested, 0.39% active;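 active = inhibition of 50% or more; inactive = inhibition below 50%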
Mot1-301 SUMO: blocks SUMOylation pathway, rescuing yeast Mot1-301 growth; S. cerevisiae Mot1-301 growth rescue, ATP luminescence, 38.5C; percent above DMSO median, 100 means doubled; growth rescue, % at 18.8 µM; 320,000 tested, 1% active;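 active = every valid replicate shows activation above 250% relative to neutral control wells; inactive = the rest, any valid replicate at or below 250%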
IMP-1 inh-2: selectivity counter-screen for VIM-2 inhibitors: IMP-1 metallo-beta-lactamase inhibitors; shares compounds with VIM-2 inhibitor; inhibition, % at 5.6 µM; purified IMP-1, nitrocefin hydrolysis, epi-absorbance fluorescence; 1,300 tested, under 10 active; call rule not given here
VIM-2 FRET inh: inhibits VIM-2 in FRET assay to exclude epi-absorbance artifacts; shares compounds with VIM-2 inhibitor; purified VIM-2, CCF2 FRET substrate hydrolysis; inhibition, % at 5.6 µM; 1,300 tested, 23% active; AID 1857;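 active = inhibition above the mean of all tested compounds plus 3 SD, cut at about 19% in these data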
TEM-1 counter: selectivity counter-screen for VIM-2 inhibitors: E. coli TEM-1 inhibitors; shares compounds with VIM-2 inhibitor; inhibition, % at 5.6 µM; AID 1866; Purified TEM-1, nitrocefin hydrolysis, epi-absorbance fluorescence; 1,300 tested, 3% active;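 active = inhibition above that campaign's mean inhibition plus 3 SD, cut at about 0.46% in these data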
Target sequence (P62593 whole entry, looked up): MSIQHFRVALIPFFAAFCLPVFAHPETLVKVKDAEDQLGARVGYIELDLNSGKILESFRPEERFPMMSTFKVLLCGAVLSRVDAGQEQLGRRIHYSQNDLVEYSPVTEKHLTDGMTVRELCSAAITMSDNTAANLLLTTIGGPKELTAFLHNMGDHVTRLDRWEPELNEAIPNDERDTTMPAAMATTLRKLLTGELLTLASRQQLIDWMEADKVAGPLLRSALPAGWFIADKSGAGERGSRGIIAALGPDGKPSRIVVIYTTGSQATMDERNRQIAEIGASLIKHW
VIM-2 inh conf: confirmation of P. aeruginosa VIM-2 metallo-beta-lactamase inhibitors. purified VIM-2, nitrocefin hydrolysis, epi-absorbance. inhibition, % at 5.6 µM. shares compounds with VIM-2 inhibitor. 1,300 tested, 96% active;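 active = inhibition of the VIM-2 beta-lactamase enzyme above about 11% from the earlier first-round screen, limit read from the data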
Hits are given with their value; - = inactive; . = no result given.

SMILES | VIM-2 inhibitor | IMP-1 inh-1 | NALP1 yeast inh | PolyA inh | NALP3 yeast inh | Mot1-301 SUMO | IMP-1 inh-2 | VIM-2 FRET inh | TEM-1 counter | VIM-2 inh conf
Cc1c(OCC(=O)N[C@@H](CSCc2ccccc2)C(=O)O)ccc2c3c(c(=O)oc12)CCC3 | 13 | - | - | - | - | . | - | - | - | 19
CCC(=O)c1cn(CC(=O)Nc2ccc(OC)cc2)c2ccccc12 | - | - | - | - | - | - | . | . | . | .
CN(NC(=O)c1ccco1)c1nc2ccccc2nc1C(F)(F)F | - | - | - | - | - | - | . | . | . | .
CN1CCN(C(=S)Nc2cc(S(=O)(=O)N3CCOCC3)ccc2Cl)CC1 | - | - | - | - | - | - | . | . | . | .
COc1ccccc1NS(=O)(=O)c1cccc(NS(=O)(=O)c2ccc(Cl)c(C(=O)O)c2)c1 | . | . | . | . | - | - | . | . | . | .
CN1CCN(C(=O)CSc2ccc(C(F)(F)F)cc2[N+](=O)[O-])CC1 | 13 | - | - | - | - | - | - | - | - | 38
O=C(COc1ccc(-n2cnnn2)cc1)Nc1ccc(F)cc1 | . | . | . | . | - | - | . | . | . | .
CCOC(=O)N1CCC(NS(=O)(=O)c2ccc3c(c2)oc(=O)n3C)CC1 | - | - | - | - | - | - | . | . | . | .
COc1ccc(CC(=O)OCC(=O)N2CCc3ccccc32)cc1OC | . | . | . | . | - | . | . | . | . | .
O=C(CSc1nnc(NC(=O)c2ccccc2F)s1)NCC1CCCO1 (stereo not drawn) | 15 | - | - | - | - | - | - | 28 | - | 17
O=c1[nH]c2cc3c(cc2cc1CN(Cc1cccnc1)C(=S)NCc1ccco1)OCCO3 | 18 | - | - | - | - | - | - | - | - | -
O=c1c2ccccc2cnn1Cc1n[nH]c(=S)n1C1CC2CCC1C2 (stereo not drawn) | 15 | - | . | - | - | - | - | 38 | - | 21
Cc1c(O[C@@H]2O[C@H](CO)[C@@H](O)[C@H](O)[C@H]2O)ccc2c1oc(=O)c1ccccc12 | 25 | - | - | - | - | - | - | - | - | 35
O=C(O)c1ccccc1C(=O)c1ccc(Oc2ccccc2)cc1 | 22 | - | - | - | - | - | - | 44 | - | 24
